Substrate in the data set: Nc1ncnc2c1ncn2[C@H]1C=C[C@@H](CO)O1
In words: Menten constant against adenosine deaminase (ADA). An outline of the steps:
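Deamination by calf intestinal mucosa adenosine deaminase (0.15 units, MW 33 000, in 2 mL) in phosphate buffer pH 7.4 at 25 °C, substrate 15–100 μM, monitored by UV at 265 nm. Initial rates from graphical fitting of concentration vs time; Vmax and KM from Lineweaver–Burk plot, kcat calculated from enzyme amount.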

By Km is commonly meant the substrate concentration at which the rate is half of its maximum.

B1: Adenosine deaminase (Bos taurus), P56658 (protein)
chain: MAQTPAFNKPKVELHVHLDGAIKPETILYYGRKRGIALPADTPEELQNIIGMDKPLSLPEFLAKFDYYMPAIAGCREAVKRIAYEFVEMKAKDGVVYVEVRYSPHLLANSKVEPIPWNQAEGDLTPDEVVSLVNQGLQEGERDFGVKVRSILCCMRHQPSWSSEVVELCKKYREQTVVAIDLAGDETIEGSSLFPGHVKAYAEAVKSGVHRTVHAGEVGSANVVKEAVDTLKTERLGHGYHTLEDATLYNRLRQENMHFEVCPWSSYLTGAWKPDTEHPVVRFKNDQVNYSLNTDDPLIFKSTLDTDYQMTKNEMGFTEEEFKRLNINAAKSSFLPEDEKKELLDLLYKAYGMPSPASAEQCL
In the case of B1, the Michaelis-Menten constant (Km) came to 30 µM.

The record behind these values is ChEMBL document CHEMBL1148339, “Synthesis, structure-activity relationships, and drug resistance of beta-d-3'-fluoro-2',3'-unsaturated nucleosides as anti-HIV Agents” (J Med Chem, 2004).
